Test results taken from PubChem BioAssay AID602485 (The Scripps Research Institute Molecular Screening Center, 2012).
The source made the active and inactive calls.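 Rule for the calls: active = at least 50% ABHD10 inhibition in mouse heart after 25 mg/kg, and no other enzyme inhibited 50% at any dose; inactive = the rest.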

How the values were obtained:
[1] = in vivo ABHD10 engagement and hydrolase selectivity – gel-based competitive ABPP, fluorescence, mouse heart, in vivo study for PME-1 inhibitor project, late-stage follow-up (AID 602485); conditions: C57BL/6 mice i.p., heart proteome, FP-Rh gel ABPP; anti-targets at any tested dose
Procedure, shortened: (§1)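 test system = C57BL/6 mouse heart soluble proteome | amount = heart soluble proteome at 1 mg/mL | replicates = n of 1 per dose | detection = SDS-PAGE with in-gel fluorescence scanning of probe-labelled bands | read-out basis = percent inhibition from band integrated optical density versus vehicle | schedule = 6 h in vivo exposure, probe labelling 30 min at 25 °C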

[2] = molecular target: Palmitoyl-protein thioesterase ABHD10, mitochondrial (Mus musculus) (UniProt Q6PE15); assay: as above; conditions: C57BL/6 mice i.p., heart proteome, FP-Rh gel ABPP, stronger effect = higher value
Chain of Palmitoyl-protein thioesterase ABHD10, mitochondrial (Mus musculus) (Q6PE15 whole entry, looked up): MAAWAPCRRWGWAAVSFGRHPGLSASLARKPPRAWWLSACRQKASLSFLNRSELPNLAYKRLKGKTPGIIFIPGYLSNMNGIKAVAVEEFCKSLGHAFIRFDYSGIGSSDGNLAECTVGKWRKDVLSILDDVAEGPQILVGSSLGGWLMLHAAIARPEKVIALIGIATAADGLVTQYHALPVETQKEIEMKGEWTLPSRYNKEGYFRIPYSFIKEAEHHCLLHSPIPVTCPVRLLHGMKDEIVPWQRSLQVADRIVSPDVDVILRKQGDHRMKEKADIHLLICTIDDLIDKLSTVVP
Procedure, shortened: as §1

For CC[C@@]1(c2ccc(C)cc2)C(=O)N(C(=O)OC(C)C)N1C(=O)OC(C)C, the outcome [1] was “inactive”, the inhibition [2] was 99% and the inhibition ([2]; inhibition at 6 mg/kg) was 10%. It also gave an inhibition ([2]; inhibition at 13 mg/kg) of 60%.
